Measurements taken from ChEMBL document CHEMBL4339228, “Identification of Isoform 2 Acid-Sensing Ion Channel Inhibitors as Tool Compounds for Target Validation Studies in CNS” (ACS Med Chem Lett, 2019).
In brackets after ≈: the same amount, converted by molar mass.

Key:
[1] = biological target: T1, Acid-sensing ion channel 2 (Mus musculus, UniProt Q925H0); assay: Inhibition of pH 5.5-stimulated mouse ASIC2a homomer expressed in CHOK1 cells assessed as reduction in channel activation by VSD fluorescence assay; assay type: cell-based
T1 sequence (Q925H0 whole entry): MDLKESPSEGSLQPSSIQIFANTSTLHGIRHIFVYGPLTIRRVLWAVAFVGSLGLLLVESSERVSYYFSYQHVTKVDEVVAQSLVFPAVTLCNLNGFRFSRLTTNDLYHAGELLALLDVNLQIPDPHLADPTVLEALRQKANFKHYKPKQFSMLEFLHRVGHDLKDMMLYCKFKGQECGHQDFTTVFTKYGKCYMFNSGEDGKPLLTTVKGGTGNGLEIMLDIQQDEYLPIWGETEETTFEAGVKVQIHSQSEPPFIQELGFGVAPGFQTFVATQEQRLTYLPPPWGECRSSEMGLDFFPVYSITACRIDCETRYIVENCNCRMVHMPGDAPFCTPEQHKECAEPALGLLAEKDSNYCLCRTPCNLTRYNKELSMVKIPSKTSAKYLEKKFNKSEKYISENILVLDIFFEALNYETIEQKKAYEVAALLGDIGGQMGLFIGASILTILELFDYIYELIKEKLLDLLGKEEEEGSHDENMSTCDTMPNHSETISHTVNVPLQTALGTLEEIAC

[2] = biological target: T2, Acid-sensing ion channel 1 (Mus musculus, UniProt Q6NXK8); assay: Inhibition of pH 6.6-stimulated mouse ASIC1a homomer expressed in CHOK1 cells assessed as reduction in channel activation by VSD fluorescence assay; assay type: cell-based
T2 sequence (Q6NXK8 whole entry): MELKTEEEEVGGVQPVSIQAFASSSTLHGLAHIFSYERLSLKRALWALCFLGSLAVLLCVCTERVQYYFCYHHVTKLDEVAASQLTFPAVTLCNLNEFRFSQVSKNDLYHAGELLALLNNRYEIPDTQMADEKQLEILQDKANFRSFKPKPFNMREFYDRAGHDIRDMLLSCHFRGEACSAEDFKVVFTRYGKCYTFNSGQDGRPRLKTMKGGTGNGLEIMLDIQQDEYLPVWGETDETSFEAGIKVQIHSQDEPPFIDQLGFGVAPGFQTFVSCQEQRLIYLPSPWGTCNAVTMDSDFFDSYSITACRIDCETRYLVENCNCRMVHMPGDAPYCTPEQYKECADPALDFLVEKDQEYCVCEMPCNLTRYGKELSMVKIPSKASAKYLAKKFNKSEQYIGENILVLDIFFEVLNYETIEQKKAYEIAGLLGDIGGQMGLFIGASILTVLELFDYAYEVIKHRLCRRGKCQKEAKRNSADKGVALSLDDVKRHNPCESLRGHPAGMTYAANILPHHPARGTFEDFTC

[3] = biological target: T3, Acid-sensing ion channel 1/2 (Mus musculus, UniProt Q6NXK8+Q925H0); assay: Inhibition of pH 6.25-stimulated mouse ASIC1a/2a […] expressed in CHOK1 cells assessed as reduction in channel activation by VSD fluorescence assay; assay type: cell-based
T3 sequence (Q6NXK8 whole entry): T2 sequence (Q6NXK8 whole entry)
T3 sequence (Q925H0 whole entry): T1 sequence (Q925H0 whole entry)

[4] = Volume of distribution in NMRI mouse at 1 mg/kg, iv by LC-MS/MS analysis; assay type: ADME, organism-based; conditions: in vivo
albumin = albumin (Homo sapiens, UniProt P02768); assay: Binding affinity to human serum albumin by NMR-based analysis; assay type: ADME; conditions: read-out: PPB (converted)
Cytochrome P450 1A2 = biological target: T4, Cytochrome P450 1A2 (Homo sapiens, UniProt P05177); assay: Inhibition of CYP1A2 (unknown origin) using pro-luciferin substrates in presence of NADPH by firefly luciferase reporter gene based P450-Glo assay; assay type: ADME
T4 sequence (P05177 whole entry): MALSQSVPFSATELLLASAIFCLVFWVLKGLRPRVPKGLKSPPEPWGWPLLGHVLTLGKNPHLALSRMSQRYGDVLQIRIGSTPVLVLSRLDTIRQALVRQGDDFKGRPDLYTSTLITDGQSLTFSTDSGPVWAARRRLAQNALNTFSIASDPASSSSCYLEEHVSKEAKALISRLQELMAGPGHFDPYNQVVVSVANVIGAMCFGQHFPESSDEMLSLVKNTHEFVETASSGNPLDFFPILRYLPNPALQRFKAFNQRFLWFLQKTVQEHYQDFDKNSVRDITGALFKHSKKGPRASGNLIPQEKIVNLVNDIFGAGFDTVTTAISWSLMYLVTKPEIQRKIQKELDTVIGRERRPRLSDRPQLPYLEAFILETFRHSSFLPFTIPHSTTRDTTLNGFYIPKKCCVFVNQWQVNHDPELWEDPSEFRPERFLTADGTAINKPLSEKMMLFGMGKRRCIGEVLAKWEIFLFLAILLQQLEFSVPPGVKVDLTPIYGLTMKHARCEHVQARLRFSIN

[5] = Kinetic solubility of the compound at pH 7.4; assay type: physicochemical; conditions: buffer, read-out: Kinetic_solubility
[6] = Ratio of drug level in brain to plasma of NMRI mouse at 1 mg/kg, iv measured after 2 to 8 hrs post dose; assay type: ADME, organism-based; conditions: read-out: BPR
[7] = biological target: Voltage-gated inwardly rectifying potassium channel KCNH2 (Homo sapiens, UniProt Q12809); assay: Inhibition of human ERG incubated for 4 hrs by fluorescence polarization assay
In short: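 Human ERG inhibition measured at concentrations up to 30 μM.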

[8] = Cmax in NMRI mouse at 3 mg/kg, po by LC-MS/MS analysis; assay type: ADME, organism-based; design: dose 3 mg/kg, route oral; conditions: in vivo
[9] = Clearance in NMRI mouse at 1 mg/kg, iv by LC-MS/MS analysis; assay type: ADME, organism-based; conditions: in vivo
[10] = Oral bioavailability in NMRI mouse at 3 mg/kg by LC-MS/MS analysis; assay type: ADME, organism-based; conditions: in vivo

Sequence of albumin (P02768 whole entry): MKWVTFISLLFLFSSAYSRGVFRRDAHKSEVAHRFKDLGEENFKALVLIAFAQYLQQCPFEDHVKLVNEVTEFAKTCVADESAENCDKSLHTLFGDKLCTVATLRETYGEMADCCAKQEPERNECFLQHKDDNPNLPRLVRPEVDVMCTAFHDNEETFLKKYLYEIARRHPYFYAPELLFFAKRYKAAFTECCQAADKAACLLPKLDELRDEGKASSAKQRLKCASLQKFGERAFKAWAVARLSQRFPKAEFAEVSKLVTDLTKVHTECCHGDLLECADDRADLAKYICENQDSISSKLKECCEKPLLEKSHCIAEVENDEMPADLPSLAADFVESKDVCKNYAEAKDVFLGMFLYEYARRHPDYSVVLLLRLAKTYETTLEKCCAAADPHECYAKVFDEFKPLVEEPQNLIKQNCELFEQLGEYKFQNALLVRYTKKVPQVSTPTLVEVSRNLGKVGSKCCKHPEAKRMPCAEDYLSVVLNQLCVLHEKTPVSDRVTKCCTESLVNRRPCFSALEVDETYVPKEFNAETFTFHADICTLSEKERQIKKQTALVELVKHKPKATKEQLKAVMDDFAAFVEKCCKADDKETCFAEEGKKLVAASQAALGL
Sequence of Voltage-gated inwardly rectifying potassium channel KCNH2 (Q12809 whole entry): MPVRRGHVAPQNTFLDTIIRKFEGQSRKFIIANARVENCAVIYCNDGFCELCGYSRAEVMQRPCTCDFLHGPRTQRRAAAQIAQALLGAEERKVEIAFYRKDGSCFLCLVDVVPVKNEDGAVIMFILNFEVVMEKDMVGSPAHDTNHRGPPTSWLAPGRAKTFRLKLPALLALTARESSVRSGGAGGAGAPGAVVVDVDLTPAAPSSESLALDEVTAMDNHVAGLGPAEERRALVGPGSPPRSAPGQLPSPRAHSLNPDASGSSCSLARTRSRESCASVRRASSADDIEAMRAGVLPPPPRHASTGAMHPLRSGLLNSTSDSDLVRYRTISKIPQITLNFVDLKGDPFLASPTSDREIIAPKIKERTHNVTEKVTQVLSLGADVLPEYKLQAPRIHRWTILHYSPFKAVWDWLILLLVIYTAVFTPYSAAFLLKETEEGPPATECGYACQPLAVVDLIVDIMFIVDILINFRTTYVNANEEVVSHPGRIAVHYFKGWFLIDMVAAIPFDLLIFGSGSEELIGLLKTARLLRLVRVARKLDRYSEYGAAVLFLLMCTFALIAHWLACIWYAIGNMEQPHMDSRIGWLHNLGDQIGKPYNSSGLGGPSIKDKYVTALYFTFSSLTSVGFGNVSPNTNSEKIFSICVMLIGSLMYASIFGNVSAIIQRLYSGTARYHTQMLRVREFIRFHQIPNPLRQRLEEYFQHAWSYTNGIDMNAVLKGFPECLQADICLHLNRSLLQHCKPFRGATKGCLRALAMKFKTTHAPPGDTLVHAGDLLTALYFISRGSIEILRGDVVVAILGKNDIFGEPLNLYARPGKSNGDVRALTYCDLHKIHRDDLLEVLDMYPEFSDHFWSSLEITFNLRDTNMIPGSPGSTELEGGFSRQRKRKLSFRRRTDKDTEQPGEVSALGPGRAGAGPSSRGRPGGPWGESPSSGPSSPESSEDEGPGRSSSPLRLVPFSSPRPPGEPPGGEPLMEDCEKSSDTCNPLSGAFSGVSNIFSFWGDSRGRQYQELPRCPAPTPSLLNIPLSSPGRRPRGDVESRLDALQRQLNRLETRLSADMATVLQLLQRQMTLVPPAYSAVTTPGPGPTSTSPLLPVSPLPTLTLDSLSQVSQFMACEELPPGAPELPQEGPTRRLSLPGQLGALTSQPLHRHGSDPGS

SMILES | IC50 [1] [µM] | IC50 [2] [µM] | IC50 [3] [µM] | other results
Cc1nn(-c2ncnc3c2CNC3)c(C)c1-c1cccc(F)c1 | > 30 | > 30 | > 30 | 
Cc1nn(-c2ccc(CN)cn2)c(C)c1-c1ccc(F)cc1 | 6.1 | > 30 | 8.5 | 
Cc1nn(-c2ncnc3c2CN(C)C3)c(C)c1-c1cccc(F)c1 | > 30 | > 30 | > 30 | 
Cc1nn(-c2ccc(CN)nc2)c(C)c1-c1ccc(F)cc1 | > 30 | > 30 | > 30 | 
Cc1nn(-c2ccc3c(c2)CNC3)c(C)c1-c1cccc(F)c1 | 9.9 | > 30 | 11.3 | 
Cc1nn(Cc2ccc(CN)cc2)c(C)c1-c1ccc(F)cc1 | 16.8 | > 30 | > 30 | 
Cc1nn(-c2ccc(C(C)N)cc2)c(C)c1-c1ccc(F)cc1 (configuration not stated) | 8.7 | > 30 | > 30 | 
Cc1nn(-c2ccc3c(c2)NCC3)c(C)c1-c1ccc(F)cc1 | > 30 | > 30 | > 30 | 
Cc1nn(-c2cccc(CN)c2)c(C)c1-c1ccc(F)cc1 | 15.6 | > 30 | > 30 | 
Cc1nn(-c2ncnc3c2CNC3)c(C)c1-c1ccc(F)cc1 | 17 | > 30 | > 30 | Vd [4]: 1.4 L/kg; fraction unbound (albumin): 0.06; IC50 (Cytochrome P450 1A2): 0.8 µM; solubility kinetic [5]: 32 µg/mL (≈ 103 µM); Kp [6]: 1.3; IC50 [7]: > 30 µM; Cmax [8]: 2600 nM; clearance [9]: 34 mL/min/kg; bioavailability [10]: 100%
Cc1nn(-c2ccc(CN)cc2)c(C)c1-c1ccc(C(F)(F)F)cc1 | > 30 | > 30 | > 30 | 
Cc1nn(-c2ccc(CCN)cc2)c(C)c1-c1ccc(F)cc1 | 11.7 | > 30 | > 30 | 
NCc1ccc(-n2cc(-c3ccc(F)cc3)cn2)cc1 | > 30 | > 30 | > 30 | 
Cc1nn(-c2ccc3c(c2)NCC3)c(C)c1-c1cccc(F)c1 | > 30 | > 30 | > 30 | 
N=C(N)c1ccc(/N=N/Nc2ccc(C(=N)N)cc2)cc1 [DIMINAZENE] | 169 | 56.9 | 45.2 | 
Cc1nn(-c2ccc(CN)cc2)c(C)c1-c1ccc(CN)cc1 | > 30 | > 30 | > 30 | 
Cc1nn(-c2ccc(CN)cc2)c(C)c1-c1cccc(F)c1 | 4.3 | > 30 | > 30 | 
Cc1ccc(-c2c(C)nn(-c3ccc(CN)cc3)c2C)cc1F | > 30 | > 30 | > 30 | 
Cc1nn(-c2ccc(C#N)cc2)c(C)c1-c1ccc(F)cc1 | > 30 | > 30 | > 30 | 
Cc1nn(-c2ccc(CN)cc2)c(C)c1-c1ccc(Cl)cc1 | > 30 | > 30 | > 30 | 
Cc1ccc(-c2c(C)nn(-c3ccc(CN)cc3)c2C)cc1 | 8.8 | > 30 | > 30 | 
Cc1nn(-c2ccc3c(c2)CNC3)c(C)c1-c1ccc(F)cc1 | 8.2 | > 30 | > 30 | fraction unbound (albumin): 0.05; IC50 (Cytochrome P450 1A2): 0.2 µM; solubility kinetic [5]: 56 µg/mL (≈ 182 µM); IC50 [7]: > 30 µM
COc1ccc(-c2c(C)nn(-c3ccc(CN)cc3)c2C)cc1 | 16.3 | > 30 | > 30 | 
Cc1nn(-c2ccc(CN)cc2)c(C)c1-c1ccc(F)cc1 | 18.9 | > 30 | 10.9 | Vd [4]: 50.9 L/kg; fraction unbound (albumin): 0.07; IC50 (Cytochrome P450 1A2): 0.4 µM; solubility kinetic [5]: 73 µg/mL (≈ 247 µM); Kp [6]: 61; IC50 [7]: > 30 µM; Cmax [8]: 90 nM; clearance [9]: 224 mL/min/kg; bioavailability [10]: 60%
Cc1ccc(-c2c(C)nn(-c3ccc(CN)cc3)c2C)cn1 | > 30 | > 30 | > 30 | 
